{
  "source": "PubChem BioAssay AID651628",
  "about": "(The Scripps Research Institute Molecular Screening Center, 2012)",
  "note": "Values without a mark were called inactive. The source made the active and inactive calls.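 The calls were made as follows: active = at least one off-target enzyme showing weaker fluorescent probe labeling in any proteome panel; inactive = no off-target enzyme affected in any panel.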",
  "data": [
    {"tested_on": "Membrane Proteome", "assay": "anti-target inhibition in MCF7 proteome, late-stage follow-up, selectivity assay for PAD4 inhibitor project, cell lysate, gel-based fluorescence, soluble and membrane fractions (AID 651628)", "details": "CA-Rh gel-based ABPP, anti-target count, at 50 µM, hits give high values", "outline": "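Buffer or medium: DPBS; System: MCF7 soluble or membrane proteome; Quantity: proteome protein concentration of 1 mg/ml; Also added: CA-Rh probe, 10 µM; Times: compound pre-incubation 1 h, then probe labelling 1 h, both 25 °C; Control set: DMSO-only reference; Signal: SDS-PAGE separation with in-gel fluorescence scanning of labelled bands.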", "values": [
      {"compound": "NC1=CC(=O)c2ccc(-c3cccc(C(=O)O)n3)nc2C1=O", "number of anti-targets": 0},
      {"compound": "COC(=O)c1cccc(-c2ccc3c(n2)C(=O)C(Br)=CC3=O)n1", "number of anti-targets": "> 5 (active)"},
      {"compound": "O=C1C(O)=C(O)C(=O)c2ncccc21", "number of anti-targets": "> 5 (active)"},
      {"compound": "O=C1C=C(Br)C(=O)c2ncccc21", "number of anti-targets": "> 5 (active)"},
      {"compound": "NC1=CC(=O)c2ccc(-c3ccccn3)nc2C1=O", "number of anti-targets": 0},
      {"compound": "COC1=C(Br)C(=O)c2nc(-c3ccccn3)ccc2C1=O", "number of anti-targets": "> 5 (active)"},
      {"compound": "COC(=O)c1cccc(-c2ccc3c(n2)C(=O)C(N)=CC3=O)n1", "number of anti-targets": 0},
      {"compound": "COC1=C(I)C(=O)c2nc(C#N)ccc2C1=O", "number of anti-targets": "> 5 (active)"},
      {"compound": "COC(=O)c1nc(C(=O)OC)c(NC(C)=O)c(-c2ccccc2Br)c1C", "number of anti-targets": 0},
      {"compound": "COC1=C(N)C(=O)c2ncccc2C1=O", "number of anti-targets": 0},
      {"compound": "COC1=C(N)C(=O)c2nc(-c3nc(C(=O)O)c(C)c(-c4ccc(OC)c(OC)c4O)c3N)ccc2C1=O", "number of anti-targets": 0},
      {"compound": "COC1=C(Br)C(=O)c2ncccc2C1=O", "number of anti-targets": "> 5 (active)"},
      {"compound": "COC1=CC(=O)c2nc(C#N)ccc2C1=O", "number of anti-targets": "> 5 (active)"},
      {"compound": "NC1=CC(=O)c2cccnc2C1=O", "number of anti-targets": 0}
    ]}
  ]
}
